ChEMBL document CHEMBL1123282, “Antiinflammatory activity of substituted 6-hydroxypyrimido[2,1-f]purine-2,4,8(1H,3H,9H)-triones. Atypical nonsteroidal antiinflammatory agents” (J Med Chem, 1986)
Several values for one entry are separate records, joined by “and”; a condition that tells them apart may be missing. Equal values may be shown once.

How the values were obtained:
[1] = target: T1, Polyunsaturated fatty acid 5-lipoxygenase (Rattus norvegicus) (UniProt P12527); experiment: In vitro inhibitory activity against Lipoxygenase in rat neutrophils at a dose of 50 uM
T1 sequence (whole entry): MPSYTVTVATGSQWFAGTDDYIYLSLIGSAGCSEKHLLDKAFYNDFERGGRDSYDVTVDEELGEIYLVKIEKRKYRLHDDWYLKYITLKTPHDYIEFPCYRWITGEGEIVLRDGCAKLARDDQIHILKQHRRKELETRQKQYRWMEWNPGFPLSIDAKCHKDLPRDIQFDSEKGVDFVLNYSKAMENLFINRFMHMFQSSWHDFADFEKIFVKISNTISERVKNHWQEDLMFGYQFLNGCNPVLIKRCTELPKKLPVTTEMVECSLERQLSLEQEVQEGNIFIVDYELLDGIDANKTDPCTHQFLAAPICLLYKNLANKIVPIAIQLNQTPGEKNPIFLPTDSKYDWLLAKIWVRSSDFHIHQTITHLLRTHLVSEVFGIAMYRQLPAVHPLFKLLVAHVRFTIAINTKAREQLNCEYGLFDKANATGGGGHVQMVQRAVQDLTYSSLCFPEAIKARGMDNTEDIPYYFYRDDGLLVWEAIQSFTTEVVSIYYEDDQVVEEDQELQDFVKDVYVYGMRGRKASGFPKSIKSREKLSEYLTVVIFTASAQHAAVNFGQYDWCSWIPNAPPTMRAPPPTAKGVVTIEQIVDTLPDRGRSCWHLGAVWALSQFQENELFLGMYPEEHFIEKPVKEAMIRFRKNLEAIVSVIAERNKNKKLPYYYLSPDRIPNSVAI
Outline: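 Neutrophils come from the 4 h pleural exudate of male Wistar-Lewis rats given iv BSA plus intrapleural rabbit anti-BSA IgG. Cells are washed, red cells lysed with NH4Cl, and resuspended at about 5×10^6 cells/0.1 mL in Tris pH 7.4 with NaCl and 1 mM CaCl2. Cells are preincubated with compound 4 min at room temperature.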

[2] = target: Cyclooxygenase (Rattus norvegicus) (UniProt P35355+Q63921); experiment: In vitro inhibitory activity against Prostaglandin G/H synthase in rat neutrophils at a dose of 50 uM
[3] = organism: Rattus norvegicus; experiment: Antiinflammatory activity by immune response to collagen II antigen in rats antibody titer was determined by passive hemagglutinination; type: functional
Outline: (§1)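 In rats with bovine type II collagen/incomplete Freund's adjuvant arthritis, the antibody response to collagen II was titred by passive hemagglutination. The delayed-type hypersensitivity component, ear thickness 24 h after intrapinna antigen, was read at day 21.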

[4] = organism: Rattus norvegicus; experiment: Delayed Type hypersensitivity (DTH) is measured by increase in ear thickness 24 hours after antigen injection into pinna; type: functional
[5] = system: Rattus norvegicus; experiment: Antiinflammatory activity against collagen II arthritis in rats, activity % inhibition in noninjected paw edema; type: functional; parameters: concentration or dose not given beside the values
Outline: (§2)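 Rats immunised with bovine articular-cartilage type II collagen (dissolved in 0.01 M AcOH for 24 h at 4 °C, dialysed against saline) mixed in equal volume with incomplete Freund's adjuvant. Paws were examined weekly for 7 weeks. An animal counted as arthritic at Δ paw volume ≥8.0 (injected paw) or ≥4.0 (noninjected paw). Bone lesions were scored on lateral-projection foot radiographs. 16 rats/group.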

[6] = system: Rattus norvegicus; experiment: Antiinflammatory activity against collagen II arthritis in rats, activity% inhibition in injected paw edema; type: functional; parameters: concentration or dose not given beside the values; outline: as §2
[7] = system: Rattus norvegicus; experiment: Tested in vivo for antiinflammatory activity against chronic adjuvant arthritic rat by prophylactic inhibition 2 degree paw after peroral administration of 9 mg/kg of dose; type: functional; details: route oral
Outline: (§3)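 Prophylactic regimen, rats. Adjuvant is heat-killed Mycobacterium tuberculosis ground to a fine powder in paraffin oil (6 mg/mL); 0.1 mL is injected into the left hind paw. Oral drug is given 1 h before adjuvant challenge, then for 21 consecutive days; controls receive methyl cellulose. Left (1°) and right (2°) hind paw volumes are measured by plethysmograph.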

[8] = system: Rattus norvegicus; experiment: Compound was tested in vivo for antiinflammatory activity against chronic adjuvant arthritic rat by therapeutic inhibition 1 degree paw after peroral administration of 9 mg/kg of dose; type: functional; details: route oral
[9] = system: Rattus norvegicus; experiment: Tested in vivo for antiinflammatory activity against chronic adjuvant arthritic rat by prophylactic inhibition 1 degree paw after peroral administration of 9 mg/kg of dose; type: functional; details: route oral; outline: as §3
[10] = system: Rattus norvegicus; experiment: Compound was tested in vivo for antiinflammatory activity against chronic adjuvant arthritic rat by prophylactic inhibition 2 degree paw after peroral administration of 18 mg/kg of dose; type: functional; details: route oral
Outline: (§4)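 Prophylactic adjuvant arthritis: heat-killed Mycobacterium tuberculosis powder in paraffin oil (6 mg/mL), 0.1 mL injected into the left hind paw. Drug given orally 1 h before adjuvant, then for 21 consecutive days; controls received methyl cellulose. Left (1°) and right (2°) hind paw volumes were measured by plethysmograph.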

[11] = system: Rattus norvegicus; experiment: Compound was tested in vivo for antiinflammatory activity against chronic adjuvant arthritic rat by prophylactic inhibition 2 degree paw after peroral administration of 36 mg/kg of dose; type: functional; details: po
[12] = system: Rattus norvegicus; experiment: Compound was tested in vivo for antiinflammatory activity against chronic adjuvant arthritic rat by prophylactic inhibition 1 degree paw after peroral administration of 18 mg/kg of dose; type: functional; outline: as §4
[13] = system: Rattus norvegicus; experiment: Compound was tested in vivo for antiinflammatory activity against chronic adjuvant arthritic rat by prophylactic inhibition 1 degree paw after peroral administration of 36 mg/kg of dose; type: functional; details: po
[14] = system: Rattus norvegicus; experiment: In vivo antiinflammatory activity against rats by RPAR(reverse passive Arthus reaction) synovitis method; type: functional; parameters: concentration or dose not given beside the values
Outline: (§5)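 Lewis rats, oral drug or placebo 1 h before iv BSA (2.28 mg in saline), then intraarticular rabbit anti-BSA (0.54 mg) into one knee and saline into the other, under light anesthesia. Second oral dose at 3 h; the total of both doses is the calculated dose. About 17 h after induction, subpatellar tissue with synovium is excised and weighed. Response is antibody-minus-saline knee weight, tested by analysis of variance.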

[15] = system: Rattus norvegicus; experiment: Compound was tested in vivo for antiinflammatory activity against chronic adjuvant arthritic rat by therapeutic inhibition 2 degree paw after peroral administration of 9 mg/kg of dose; type: functional; details: route oral
[16] = system: Rattus norvegicus; experiment: Compound was tested in vivo against chronic adjuvant arthritic rat by prophylactic inhibition 2 degree paw. Relative potency with respect to (8-Benzyl-5-hydroxy-1,3-dimethyl-6-propyl-1H,8H-1,3,4b,8,9-pentaaza-fluorene-2,4,7-trione); type: functional
[17] = system: Rattus norvegicus; experiment: Compound was tested in vivo for antiinflammatory activity against chronic adjuvant arthritic rat by therapeutic inhibition 2 degree paw. Relative potency with respect to (8-Benzyl-5-hydroxy-1,3-dimethyl-6-propyl-1H,8H-1,3,4b,8,9-pentaaza-fluorene-2; type: functional
[18] = organism: Rattus norvegicus; experiment: Antiinflammatory activity on the development of collagen II arthritis in rats, measured based on animals positive for arthritis by the presence of bone lesions; type: functional; outline: as §2
[19] = system: Rattus norvegicus; experiment: Antiinflammatory activity on the development of collagen II arthritis in rats, measured based on animals positive for arthritis by the presence of paw edema; type: functional; outline: as §2
[20] = system: Rattus norvegicus; experiment: Compound was tested in vivo for antiinflammatory activity against chronic adjuvant arthritic rat by therapeutic inhibition 2 degree paw after peroral administration of 36 mg/kg of dose; details: route oral
[21] = system: Rattus norvegicus; experiment: Compound was tested in vivo for antiinflammatory activity against chronic adjuvant arthritic rat by therapeutic inhibition 1 degree paw after peroral administration of 36 mg/kg of dose; details: route oral
[22] = system: Rattus norvegicus; experiment: (§6) compound was tested in vivo for antiinflammatory activity against rats by RPAR(reverse passive Arthus reaction) synovitis method; type: functional
Outline: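 Lewis rats dosed orally 1 h before iv BSA (2.28 mg) and intraarticular rabbit anti-BSA (0.54 mg) into one knee, saline into the other; dosed orally again at 3 h. Total dose counted. At about 17 h, subpatellar tissue with synovium weighed; Δ weight between the two knees taken as the response. Compared with lesion controls by ANOVA.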

[23] = organism: Rattus norvegicus; experiment: Compound was tested for antiinflammatory activity by immune response to collagen II antigen in rats, antibody titer was determined by passive hemagglutinination; type: functional; outline: as §1
[24] = organism: Rattus norvegicus; experiment: Compound was tested for antiinflammatory activity against collagen II arthritis in rats,; type: functional; outline: as §2
[25] = organism: Rattus norvegicus; experiment: compound was tested for antiinflammatory activity against collagen II arthritis in rats,; type: functional
Outline: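 Arthritis induced in rats by injection of bovine articular cartilage type II collagen (dissolved in 0.01 M AcOH, dialysed against saline) mixed 1:1 with incomplete Freund's adjuvant. Paw inflammation checked weekly for 7 weeks. Inhibition = [Δpaw vol(collagen) − Δpaw vol(collagen + drug)]/[Δpaw vol(collagen) − Δpaw vol(ICFA control)] × 100. Bone damage scored by lateral-projection radiography; p ≤ 0.05 by Student's t-test.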

[26] = system: Rattus norvegicus; experiment: Compound was tested in vivo for antiinflammatory activity against rats by RPAR(reverse passive Arthus reaction) synovitis method; type: functional; outline: as §5
[27] = system: Rattus norvegicus; experiment: Compound was tested in vivo for antiinflammatory activity against chronic adjuvant arthritic rat by therapeutic inhibition 2 degree paw after peroral administration of 5 mg/kg of dose; details: po, read-out: Inhibition
[28] = system: Rattus norvegicus; experiment: Compound was tested in vivo for antiinflammatory activity against chronic adjuvant arthritic rat by therapeutic inhibition 1 degree paw after peroral administration of 5 mg/kg of dose; details: po, read-out: Inhibition
[29] = system: Rattus norvegicus; experiment: Compound was tested in vivo for antiinflammatory activity against chronic adjuvant arthritic rat by prophylactic inhibition 2 degree paw after peroral administration of 2 mg/kg of dose; details: po, read-out: Inhibition
[30] = system: Rattus norvegicus; experiment: Compound was tested in vivo for antiinflammatory activity against chronic adjuvant arthritic rat by prophylactic inhibition 1 degree paw after peroral administration of 2 mg/kg of dose; details: po, read-out: Inhibition
[31] = system: Rattus norvegicus; experiment: Compound was tested in vivo for antiinflammatory activity against chronic adjuvant arthritic rat by therapeutic inhibition 2 degree paw after peroral administration of 3 mg/kg of dose; details: po, read-out: Inhibition
[32] = system: Rattus norvegicus; experiment: Compound was tested in vivo for antiinflammatory activity against chronic adjuvant arthritic rat by therapeutic inhibition 2 degree paw after peroral administration of 0.3 mg/kg of dose; details: po, read-out: Inhibition
[33] = system: Rattus norvegicus; experiment: Compound was tested in vivo for antiinflammatory activity against chronic adjuvant arthritic rat by therapeutic inhibition 2 degree paw after peroral administration of 1 mg/kg of dose; type: functional; details: route oral
[34] = system: Rattus norvegicus; experiment: Compound was tested in vivo for antiinflammatory activity against chronic adjuvant arthritic rat by prophylactic inhibition 2 degree paw after peroral administration of 1 mg/kg of dose; details: po, read-out: Inhibition
[35] = system: Rattus norvegicus; experiment: as §6
[36] = organism: Rattus norvegicus; experiment: animal or person; details: po, read-out: Inhibition
[37] = system: Rattus norvegicus; experiment: Compound was tested in vivo for antiinflammatory activity against chronic adjuvant arthritic rat by prophylactic inhibition 1 degree paw after peroral administration of 10 mg/kg of dose; type: functional; details: route oral; outline: as §4
[38] = system: Rattus norvegicus; experiment: Compound was tested in vivo for antiinflammatory activity against chronic adjuvant arthritic rat by prophylactic inhibition 2 degree paw after peroral administration of 10 mg/kg of dose; type: functional; details: route oral; outline: as §4

CCCc1c(O)n(Cc2ccccc2)c2nc3c(c(=O)n(C)c(=O)n3C)n2c1=O
inhibition [1]: 0% and 5% | inhibition [2]: 43% | Antibody titer [3]: 9.2 | DTH [4]: 0.0464 mm | Inhibition [5]: 37.5% | Inhibition [6]: 9.6% | inhibition in vivo at 9 mg/kg [7]: 38% | inhibition in vivo at 9 mg/kg [8]: 17% | inhibition in vivo at 9 mg/kg [9]: 16% | inhibition in vivo at 18 mg/kg [10]: 52% | inhibition in vivo at 36 mg/kg [11]: 78% | inhibition in vivo at 18 mg/kg ([12]; Rattus norvegicus, po): 41% | Inhibition ([12]; route oral, 18 mg/kg): 41% | inhibition in vivo at 36 mg/kg [13]: 59% | Inhibition [14]: 33% | inhibition in vivo at 9 mg/kg [15]: 15% | Relative potency [16]: 1 | Relative potency [17]: 1 | Positive [18]: 26.7% | Positive [19]: 26.7% | Inhibition [20]: 77% | Inhibition [21]: 64%

Cn1c(=O)c2c(nc3n(Cc4ccccc4)c(=O)/c(=C/O)c(=O)n23)n(C)c1=O
Inhibition [22]: 14%

CC(C)(S)[C@@H](N)C(=O)O [PENICILLAMINE]
Antibody titer [23]: 10.7 | DTH [4]: 0.0538 mm | Inhibition [5]: 42.6% | Inhibition [6]: 36% | Positive [24]: 31.5% | Positive [25]: 31.3%

CN1C(C(=O)Nc2ccccn2)=C(O)c2ccccc2S1(=O)=O [PIROXICAM]
Antibody titer [3]: 12.2 | DTH [4]: 0.0526 mm | ED50 [26]: 3.5 mg/kg | Inhibition [5]: 0% | Inhibition [6]: 0% | inhibition in vivo at 5 mg/kg [27]: 80% | inhibition in vivo at 5 mg/kg [28]: 68% | inhibition in vivo at 2 mg/kg [29]: 84% | inhibition in vivo at 2 mg/kg [30]: 66% | Positive [18]: 60% | Positive [19]: 73.3%

COc1ccc2cc([C@H](C)C(=O)O)ccc2c1 [NAPROXEN]
inhibition in vivo at 3 mg/kg [31]: 70% | inhibition in vivo at 5 mg/kg [27]: 44% | inhibition in vivo at 0.3 mg/kg [32]: 27% | inhibition in vivo at 1 mg/kg [33]: 50% | inhibition in vivo at 1 mg/kg [34]: 14% | ED50 [35]: 24.4 mg/kg | inhibition in vivo at 25 mg/kg [36]: 58%

C=CCc1c(O)n(Cc2ccccc2)c2nc3c(c(=O)n(C)c(=O)n3C)n2c1=O
inhibition [1]: 16% and 20% | inhibition [2]: 16% | inhibition in vivo at 10 mg/kg [37]: 16% | inhibition in vivo at 10 mg/kg [38]: 16% | Inhibition [14]: 29%
